In ChEMBL document CHEMBL1132999, “Synthesis and oral antitumor activity of tetrakis(carboxylato)platinum(IV) complexes” (J Med Chem, 2000):

Experiments:
[1] = Partition coefficient (logP); format: physicochemical; conditions: octanol/water
L1210 = assay: in vitro antitumor activity (cytotoxicity) against the murine leukemia L1210 cell; format: functional, cell-based; conditions: Mus musculus
Mus musculus [2] = assay: antitumor activity (survival) by the oral administration of 150 mg/kg scheduled treatment (Q1D x 5) in BDF1 mice inoculated with L1210 leukemia; format: functional, organism-based; set-up: dose 150 mg/kg; conditions: at 150 mg/kg
How it was run: (§1)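 BDF1 mice inoculated with L1210 leukaemia and fasted before dosing. Complexes suspended in 0.2 mL 0.5% Tween 80 and given by stomach catheter on days 1-5 (Q1D × 5). Activity expressed as T/C (%), the ratio of mean survival time (days) of treated versus control mice.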

Mus musculus [3] = assay: antitumor activity (survival) by the oral administration of 150 mg/kg scheduled treatment (Q1D x 5) in BDF1 mice inoculated with L1210 leukemia; toxic; format: functional, organism-based; set-up: dose 150 mg/kg; how it was run: as §1
Mus musculus [4] = assay: antitumor activity (survival) by the oral administration of 100 mg/kg scheduled treatment (Q1D x 5) in BDF1 mice inoculated with L1210 leukemia; format: functional, organism-based; set-up: dose 100 mg/kg; conditions: at 100 mg/kg; how it was run: as §1

logP [1] | Substance | ED50 (L1210) | T/C (Mus musculus [2]) | further results
1.54 | [Pt(O2CC3H7)4(dach)]dach : trans-(+/-)-1,2-diaminocyclohexane [listing 1 of 2 here] | – | – | –
– | [Pt(OH)4(dach)]dach | 32.6 µM | 112% | –
– | [Pt(O2CCH3)4(dach)]dach [listing 1 of 2 here] | 25.8 µM | 100% | –
3.03 | [Pt(O2CC5H11)4(dach)]dach : trans-(+/-)-1,2-diaminocyclohexane [listing 1 of 2 here] | – | – | –
– | [Pt(O2CC5H11)4(dach)]dach : trans-(+/-)-1,2-diaminocyclohexane [listing 2 of 2 here] | > 50 µM | 98.9% | –
2.54 | [Pt(O2CC4H9)4(dach)]dach : trans-(+/-)-1,2-diaminocyclohexane [listing 1 of 2 here] | – | – | –
-1.59 | [Pt(O2CCH3)4(dach)]dach [listing 2 of 2 here] | – | – | –
– | [Pt(O2CC4H9)4(dach)]dach : trans-(+/-)-1,2-diaminocyclohexane [listing 2 of 2 here] | > 50 µM | 107% | –
– | [Pt(O2CC3H7)4(dach)]dach : trans-(+/-)-1,2-diaminocyclohexane [listing 2 of 2 here] | 6.2 µM | – | T/C (Mus musculus [3]): Toxic; T/C (Mus musculus [4]): 108%
